In the library only some 11% were active in any assay of this set; here they are far more common.
S1P3 ag: human S1P3 receptor agonists, primary screen, cell-based, primary and confirmation, NFAT-BLA reporter | Sphingosine 1-phosphate receptor 3 (Homo sapiens), Q99500 | S1P3 NFAT-BLA reporter cells, agonism, FRET ratio; relative to 1 µM S1P, basal subtracted | activation, % at 4.5 µM | hit rate 0.1% among 60,000;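 active = activation above the screen-wide mean plus 3 SD, cut at about 4.5% in these data, passing the limit was not always enough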
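Benchmarks: high control 1 µM S1P / System: stable CHO line with human S1P3, Gα16, NFAT-BLA reporter / Dosing: single compound concentration, 4.5 µM final / Timing: 4 h compound at 37 °C, 2 h substrate at RT / Measured by: FRET β-lactamase substrate fluorescence, excitation 405 nm, 460/535 nm emission ratio, background-subtracted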
M1 ag: M1 muscarinic receptor agonists, primary screen, CHO-M1 cells, Fluo-4 calcium, agonist mode. Muscarinic acetylcholine receptor M1. Fluo-4 calcium fluorescence; active compounds read high. B-score at 10 µM. hit rate 3% among 64,000. AID 626, 2007;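 active = fluorescence rise, raw or as B-score row- and column-corrected plate score, outside the 99.7% band of its plate's samples, either direction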
M1 antagonist: antagonists of rat M1 muscarinic receptor; Muscarinic acetylcholine receptor M1 (Rattus norvegicus), P08482; CHO-M1 cells, Fluo-4 calcium, ACh EC80 antagonist mode; active compounds read low; B-score at 10 µM; hit rate 3.4% among 64,000;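 active = calcium fluorescence response, raw or row-and-column corrected B-score, differing from the plate sample mean either way at a set confidence level, mostly lower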
S1P1 ag-PAM: S1P1 agonists and agonism potentiators, primary screen, cell-based, primary and confirmation screens, CRE-bla reporter | hit rate 0.57% among 56,000 | activation, % at 9.5 µM | Sphingosine 1-phosphate receptor 1 (Homo sapiens), P21453 | S1P1 CRE-bla cells, forskolin, beta-lactamase FRET, potentiator mode; S1P1 agonist co-added at EC20, 2 nM; 100% = saturating reference agonist, 0% = basal;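 active = activation above a cutoff set at the mean activation of all tested compounds plus 3 SD, cut at about 54% in these data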;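 also: forskolin at 4 µM as EC80 and the EC20 agonist is SEW2871; 100% = SEW2871 at its EC100 plus forskolin at EC80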
D1 mod: D1 CRE-luciferase signal change, two-sided – cell-based, HEK293 D1, dopamine EC30, D1 allosteric modulator project, primary screen; D(1A) dopamine receptor (Homo sapiens), P21728; dopamine EC30 potentiation; actives deviate in either direction; B-score at 10 µM; hit rate 5.9% among 58,000; AID 641, 2007;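 active = luminescence count or its row- and column-corrected plate score outside the 99.7% band of the plate's sample wells, on either side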
Target sequence (P21728 whole entry, looked up): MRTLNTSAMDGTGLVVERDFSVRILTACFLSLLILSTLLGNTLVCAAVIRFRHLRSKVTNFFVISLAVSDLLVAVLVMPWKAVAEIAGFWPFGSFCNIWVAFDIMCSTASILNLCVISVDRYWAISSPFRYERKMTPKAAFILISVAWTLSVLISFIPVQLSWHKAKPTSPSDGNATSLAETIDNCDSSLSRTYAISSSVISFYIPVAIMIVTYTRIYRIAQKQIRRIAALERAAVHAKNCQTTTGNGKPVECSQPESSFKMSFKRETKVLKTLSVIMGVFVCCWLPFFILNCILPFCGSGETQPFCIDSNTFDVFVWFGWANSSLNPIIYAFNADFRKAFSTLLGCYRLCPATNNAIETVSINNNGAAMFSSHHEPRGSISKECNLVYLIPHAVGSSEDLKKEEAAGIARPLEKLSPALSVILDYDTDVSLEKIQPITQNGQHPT
M1 antag confirm: rat M1 muscarinic receptor antagonists, confirmation, CHO cells, Fluo-4 calcium, duplicate; ACh EC80 antagonism; active compounds read low; hit rate 43% among 1,700; AID 677, 2007; shares compounds with M1 antagonist; calcium response (max-min fluorescence) at 10 µM;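 active = calcium response below the same-plate mean of wells given acetylcholine alone at its 80%-effect dose, minus 3 SD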;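 also: raw fluorescence intensity difference in arbitrary instrument units and not normalized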
mGluR4 antag: human mGluR4 response to M1 antagonist hits, M1 allosteric modulator project, cell-based, antagonist mode, secondary assay 1 | shares compounds with M1 antagonist | CHO-mGluR4 calcium flux, Fluo-4 fluorescence, glutamate EC80; active compounds read low | fluorescence response (max-min) at 10 µM | hit rate 0.9% among 1,700 | AID 678, 2007;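 active = fluorescence response below the plate's average for near-maximal glutamate wells, less 3 SD of those wells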;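 also: raw unnormalized fluorescence span taken in the window right after glutamate addition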
Numbers without * were called inactive.

COc1cccc(-c2cnc(NCc3cc(Cl)ccc3O)n2C)c1 was read as S1P3 ag 0, M1 ag -1.5, M1 antagonist -5.1*, S1P1 ag-PAM -5, D1 mod -2.6, M1 antag confirm 359* and mGluR4 antag 185.
`CCOc1ccc(NC(=O)CN(c2ccc(OC)cc2)S(C)(=O)=O)cc1` gave S1P3 ag -1, M1 ag -0.69, M1 antagonist -3.5*, S1P1 ag-PAM -1, D1 mod -0.62, M1 antag confirm 612 and mGluR4 antag 241.
Cn1c(-c2ccc(F)cc2)cnc1SCC(=O)N1CCCCC1 was read as S1P3 ag 0, M1 ag 0.0046, M1 antagonist -2.2*, S1P1 ag-PAM 8, D1 mod -4.3*, M1 antag confirm 430 and mGluR4 antag 222.
Screening COC(=O)c1c(C)oc2cc(Br)c(OCC(=O)C(C)(C)C)cc12 returned M1 ag 0.056, M1 antagonist -1.9*, D1 mod -0.021, M1 antag confirm 519 and mGluR4 antag 181.
`CC(C)COC(=O)N1CC(O)CC1C(=O)O` (centres undefined) gave S1P3 ag -1, M1 ag 0.44, M1 antagonist 0.68, S1P1 ag-PAM 1 and D1 mod -0.79.
CCOc1ccccc1NC(=O)CN(c1ccc(C)cc1)S(=O)(=O)c1c(C)n[nH]c1C was read as S1P3 ag 0, M1 ag -1.2, M1 antagonist -2.4*, S1P1 ag-PAM 6, D1 mod 0.34, M1 antag confirm 530 and mGluR4 antag 242.
O=C(NCc1cccs1)C1CCC(=O)N1C1CCCCC1 (centres undefined) was read as S1P3 ag -1, M1 ag -0.37, M1 antagonist -0.17, S1P1 ag-PAM 7 and D1 mod -0.077.
N#Cc1cn(CC(=O)NCc2cccnc2)c2ccccc12 was read as S1P3 ag -1, M1 ag 0.27, M1 antagonist -0.007, S1P1 ag-PAM -15 and D1 mod -0.67.
For O=C(CN1C(=O)CCSc2ccccc21)Nc1ccccc1 the results were S1P3 ag -1, M1 ag 0.69, M1 antagonist 0.19, S1P1 ag-PAM 0 and D1 mod -0.79.
O=C1C(=C2CCCCC2)SC(=S)N1Cc1ccco1 was read as S1P3 ag -2, M1 ag -1, M1 antagonist -7.3*, S1P1 ag-PAM 20, D1 mod 0.38, M1 antag confirm 111* and mGluR4 antag 206.
Screening CN1C(=O)C(O)(C2COC(C)(C)CC2=O)c2ccccc21 (centres undefined) returned S1P3 ag -2, M1 ag 1, M1 antagonist -3.8*, S1P1 ag-PAM 6, D1 mod -1.6, M1 antag confirm 472* and mGluR4 antag 237.
For N#C/C(=C1\CCCN1)c1nc2ccccc2c(=O)[nH]1 the results were S1P3 ag -1, M1 ag 0.53, M1 antagonist 0.81, S1P1 ag-PAM 15 and D1 mod 0.53.
`CCc1ccc(OCc2nnc(SCCN3CCOCC3)n2CC)cc1` gave S1P3 ag -1, M1 ag -0.081, M1 antagonist -3.2*, S1P1 ag-PAM -32, D1 mod -0.26, M1 antag confirm 313* and mGluR4 antag 240.
